CSC inhib – blocks cancer stem cells; cancer stem cell-like cells viability, luminescence; inhibition, % at 7.5 µM; 1.1% of 300,000 active; AID 2717; in the data active = inhibition above about 75%; tested in HMLE shEcad cells
Beta cell apopt – beta cell apoptosis inhibition | 0.8% of 300,000 active | AID 435005 | INS-1E cytokine-induced death, ATP luminescence, 48 h; percent of positive-control rescue, neutral wells zero | protection from apoptosis, % (test concentration not listed);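 active = Every replicate reaches about 75%, or at least half do and their mean reaches it too, limit read from the data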;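 also: higher means more ATP so stronger rescue from cytokine killing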
T cruzi inh – T. cruzi replication inhibition. T. cruzi beta-gal in NIH3T3, luminescence, 90 h. inhibition, % (no concentration beside the values). 1.4% of 300,000 active. AID 1885;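 active = mean inhibition across valid replicates above about 55%, limit read from the data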;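 also: signal also drops with host cell toxicity which is not excluded here; higher percent means less beta-gal luminescence so fewer parasites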
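System: Mouse NIH/3T3 fibroblasts infected with β-gal-expressing T. cruzi Tulahuen C4 | Quantity: NIH/3T3 cells, 5,000 per well | Reagent: 5000 reporter trypomastigotes per well | Dosing: Compound pinned at 50 nL/well, DMSO | Schedule: 3 h host attachment, then at least 90 h co-culture | Detection: GalScreen luminescence, 60 min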
Mdm2-MdmX inh – inhibitors of human Mdm2/MdmX interaction; O15151+Q00987; SaOS-2 split-luciferase Mdm2/MdmX complementation, luminescence; inhibition, % at 8 µM; 3% of 330,000 active;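 active = inhibition of at least 50% at 8 µM in the primary screen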
Target sequence (O15151 whole entry, looked up): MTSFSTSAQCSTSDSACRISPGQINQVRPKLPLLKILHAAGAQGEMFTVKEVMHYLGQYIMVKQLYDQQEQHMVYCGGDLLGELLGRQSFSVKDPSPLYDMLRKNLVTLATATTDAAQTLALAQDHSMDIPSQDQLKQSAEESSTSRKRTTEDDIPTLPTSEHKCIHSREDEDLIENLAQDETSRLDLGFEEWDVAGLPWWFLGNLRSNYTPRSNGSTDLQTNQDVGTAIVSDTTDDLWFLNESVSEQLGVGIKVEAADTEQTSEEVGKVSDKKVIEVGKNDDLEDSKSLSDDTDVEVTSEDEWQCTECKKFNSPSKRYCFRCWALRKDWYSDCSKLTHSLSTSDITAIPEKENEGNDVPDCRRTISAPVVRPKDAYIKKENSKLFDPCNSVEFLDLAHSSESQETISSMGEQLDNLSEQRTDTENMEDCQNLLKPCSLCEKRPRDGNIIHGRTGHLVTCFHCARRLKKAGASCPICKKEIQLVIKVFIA
Target sequence (Q00987 whole entry, looked up): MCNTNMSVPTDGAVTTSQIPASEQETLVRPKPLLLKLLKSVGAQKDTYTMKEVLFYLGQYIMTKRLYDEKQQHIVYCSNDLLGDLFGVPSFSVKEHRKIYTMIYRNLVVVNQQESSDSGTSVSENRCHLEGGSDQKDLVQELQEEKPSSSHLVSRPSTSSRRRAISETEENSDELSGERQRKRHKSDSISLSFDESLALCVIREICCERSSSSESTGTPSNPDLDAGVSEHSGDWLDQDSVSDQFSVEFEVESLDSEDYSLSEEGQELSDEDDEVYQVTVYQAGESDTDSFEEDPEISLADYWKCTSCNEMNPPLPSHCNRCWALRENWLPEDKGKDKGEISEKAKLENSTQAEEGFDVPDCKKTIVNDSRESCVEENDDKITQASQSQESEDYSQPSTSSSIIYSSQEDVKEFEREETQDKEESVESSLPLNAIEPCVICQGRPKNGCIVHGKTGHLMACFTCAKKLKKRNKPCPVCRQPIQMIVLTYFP
Calb FLC – affects C. albicans growth with fluconazole; growth inhibition, % (test concentration not listed); 0.57% of 300,000 active; C. albicans CaCi-2 (fluconazole-resistant clinical isolate) + fluconazole, Alamar Blue growth, 48 h;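 active = growth inhibition above about 58% in most replicates, limit read from the data, passing the limit was not always enough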;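 also: all wells also contain fluconazole at 8 µg/ml as a sub-toxic cotreatment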
SKKanGAS inh – blocks kanamycin growth of S. pyogenes SKKanGAS strain; BacTiter-Glo, 6 h; inhibition, % at 7.5 µM; 1.3% of 300,000 active; AID 1662;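 active = mean replicate score, as percent of positive control median, at least 50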;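 also: strain carries kanamycin resistance gene driven by streptokinase promoter and grows in 40 µg/ml kanamycin; loss of luminescence reflects streptokinase promoter inhibition or plain growth inhibition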
Mdm2 MdmX conf – confirmation of human Mdm2/MdmX interaction inhibitors. inhibition, % at 8 µM. 55% of 10,000 active. shares compounds with Mdm2-MdmX inh. Mdm2-MdmX binding, luminescent assay; in the data active = inhibition above about 40%
FLuc counter – full-length luciferase inhibition in Mdm2/MdmX counter-screen; shares compounds with Mdm2-MdmX inh; SaOS-2 full-length luciferase counterscreen, luminescence; inhibition, % at 8 µM; 77% of 6,200 active; AID 504607;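 active = mean inhibition at 8 µM reaching about 37%, which flags the compound as non-specific, limit read from the data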;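 also: p53-null SaOS-2 cells with luciferase driven by a doxycycline-inducible promoter; compound on cells about two nights before reading with doxycycline added after day one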
Large screens that a line does not name were inactive (follow-up assays come after a bar, where shown). A selection: hits, their analogues and other compounds. The true share with any hit is near 5.7%.

Cc1ccc(NC(=O)C/C(N)=N/OC(=O)Nc2cccc(Cl)c2)cc1	none (no result: CSC inhib, T cruzi inh, Calb FLC, SKKanGAS inh)
CC(C)(C)c1ccc(Oc2ccc(NC(=O)c3ccco3)cn2)cc1	CSC inhib 99.2, Beta cell apopt 75.2, Mdm2-MdmX inh 56.1 | Mdm2 MdmX conf inactive | FLuc counter 69.2
C(=N\Nc1nc(N2CCOCC2)nc(N2CCOCC2)n1)/c1ccco1	none
Cc1ccc(C)c(CN2CCC(CNC(=O)Nc3ccc(F)c(Cl)c3)CC2)c1	Mdm2-MdmX inh 69 | Mdm2 MdmX conf inactive | FLuc counter 56
O=C(Nc1nc(-c2ccccn2)cs1)C1COc2ccccc2O1 (stereo not drawn)	Mdm2-MdmX inh 64.9 (no result: T cruzi inh, Calb FLC, SKKanGAS inh) | Mdm2 MdmX conf 70.7 | FLuc counter 55.6
COc1ccc(Cn2c3ccc(OC)cc3c3nc4ccccc4nc32)cc1	CSC inhib inconclusive, Mdm2-MdmX inh 51 | Mdm2 MdmX conf inactive
CC(=O)Nc1nc2ccccc2n1CCOc1ccccc1Cl	none
CCOC(=O)C(=NC(C)C)NNc1cc(Cl)ccc1Cl	none
N/C(=N\OC(=O)c1cccc(Cn2cc(C(F)(F)F)ccc2=O)c1)c1ccc(Cl)cc1	Beta cell apopt 113, Mdm2-MdmX inh 76 | Mdm2 MdmX conf 47 | FLuc counter 83
C=CC(=O)Nc1ccc(CN2C(=O)N(c3c(Cl)c(OC)cc(OC)c3Cl)Cc3cnc(NCCCCN(CC)CC)nc32)cc1	Mdm2-MdmX inh 71 (no result: CSC inhib, T cruzi inh, Calb FLC, SKKanGAS inh) | Mdm2 MdmX conf 45 | FLuc counter 55
Cc1n[nH]c(=S)n1/N=C/c1ccccc1OCc1ccc(Cl)cc1Cl	Mdm2-MdmX inh 53 | Mdm2 MdmX conf inactive
Cc1ccc(S(=O)(=O)c2nc(S(C)(=O)=O)sc2N2CCCCC2C)cc1 (stereo not drawn)	Mdm2-MdmX inh 57.3 | Mdm2 MdmX conf 41.4 | FLuc counter 39.8
COc1ccc(S(=O)(=O)N2CCc3ccccc32)cc1C(=O)Nc1ccc(C(N)=O)cc1	Mdm2-MdmX inh 97.8 (no result: Calb FLC) | Mdm2 MdmX conf 60.0 | FLuc counter 66.3
O=S(=O)(c1cccc2cnccc12)N1CCCNCC1	Mdm2-MdmX inh 59 (no result: Beta cell apopt, Calb FLC) | Mdm2 MdmX conf 47 | FLuc counter 65
Cc1cc(O)c(C(=O)/C=C/c2cccc([N+](=O)[O-])c2)c(=O)o1	none
Cc1nc(NC(=O)c2ccc(-c3cc4ccccc4oc3=O)cc2)ccc1Br	Mdm2-MdmX inh 76 | Mdm2 MdmX conf inactive | FLuc counter 77
Cc1ccc(NC(=O)Nc2nnc(-c3ccncc3)s2)cc1C	Mdm2-MdmX inh 94 (no result: Beta cell apopt) | Mdm2 MdmX conf 56 | FLuc counter inactive
Cc1ccc([C@@H]2[C@@H]3C(=O)N(c4ccccc4)C(=O)[C@@H]3[C@]3(C)C(=O)N(CC4CC4)CC(=O)N23)o1	none
O=C(NCc1ccco1)C1CCN(C(=O)c2ccc([N+](=O)[O-])cc2)CC1	none (no result: Beta cell apopt)
CCn1nc(NC(=O)Cc2ccc(OC)cc2)c2cc3cccc(C)c3nc21	none
Cc1ccc(CS(=O)(=O)c2ccccc2-c2nnc(-c3ccc(Cl)cc3)o2)cc1	Mdm2-MdmX inh 55 | Mdm2 MdmX conf inactive
N#CC1CN(C(c2ccccc2)c2ccccc2)C1	none
COc1ccccc1-c1cc(C(=O)N/N=C/c2cccs2)c2ccccc2n1	Mdm2-MdmX inh 66 | Mdm2 MdmX conf inactive
CCOC(=O)c1ccc2ncc(C(=O)OCC)c(NCCN3CCOCC3)c2c1	none
O=C(CN1CCCc2ccccc21)N/N=C/c1ccccc1O	Beta cell apopt 99, Mdm2-MdmX inh 77 | Mdm2 MdmX conf 63 | FLuc counter inactive
COc1cc(OC)cc(C(=O)NNC(=S)NC(=O)c2cccnc2)c1	none
COCCn1c(N)c(C(=S)NC(=O)c2cccs2)c(=O)[nH]c1=O	none
COc1ccc2c(c1)O[C@H](c1ccc3c(c1)OCO3)[C@@H](OC(=O)N[C@H](C)C1CCCCC1)C2=O	Mdm2-MdmX inh 59 | Mdm2 MdmX conf inactive
O=[N+]([O-])c1ccc(-c2ccc(/C=N/Nc3nc(N4CCCC4)nc(N4CCCC4)n3)o2)cc1	Mdm2-MdmX inh 92.8 | Mdm2 MdmX conf 66.7 | FLuc counter 49.3
COc1ccc(-n2nc([N+](=O)[O-])c(=NCCc3ccccc3)n2O)cc1	none
CC(C)N=c1cc2n(-c3ccc(Cl)cc3)c3ccccc3nc-2cc1Nc1ccc(Cl)cc1	CSC inhib 104.2, Beta cell apopt 114.0, Mdm2-MdmX inh 97.1, SKKanGAS inh 98.1 (no result: Calb FLC) | Mdm2 MdmX conf 94.2 | FLuc counter inactive
CCC(=O)NC(c1cc(Cl)c2cccnc2c1O)C1CC1 (stereo not drawn)	Beta cell apopt 103, Mdm2-MdmX inh 53 (no result: T cruzi inh, Calb FLC, SKKanGAS inh) | Mdm2 MdmX conf 47 | FLuc counter inactive
CCOC(=O)c1ccccc1Nc1cn(C(C)=O)c2ccccc12	Mdm2-MdmX inh 59 | Mdm2 MdmX conf 47 | FLuc counter 80
Cc1cc(C)c2nc(/N=C(\N)NC(=O)c3ccccc3)nc(C)c2c1	none
O=C1[C@H](c2ccccc2)[C@@H](c2ccccc2)N1c1ccncc1	none (no result: CSC inhib, Beta cell apopt, T cruzi inh, Calb FLC, SKKanGAS inh)
C=CC(=O)N1c2ccccc2Sc2ccc(NC(=O)OCC)cc21	Mdm2-MdmX inh 87 | Mdm2 MdmX conf 41 | FLuc counter inactive
COc1ccc(C(=O)Nc2nc3ccccc3s2)cc1	none (no result: Beta cell apopt)
CC(=O)n1c2c(c3ccccc31)OC(N)=C(C#N)C2c1ccc(C(C)C)cc1 (stereo not drawn)	Mdm2-MdmX inh 59.0 | Mdm2 MdmX conf 65.5 | FLuc counter 130.6
O=C(OCC(=O)N1CCCc2ccccc21)c1ccc(F)c(S(=O)(=O)N2CCOCC2)c1	none
CCCn1c(NC(=S)Nc2ccccc2)nc2ccccc21	Mdm2-MdmX inh 52 | Mdm2 MdmX conf inactive
CCCCNS(=O)(=O)c1ccc2nc(-c3cccnc3)cc(C(=O)NCCCN(CC)CC)c2c1	Calb FLC inconclusive
COc1ccc(CCC(=O)NC(C)C2CCCO2)cc1 (stereo not drawn)	none
Cc1ccc2nc(SCC(=O)Nc3ccc(C(N)=O)cc3)[nH]c2c1	none
O=C(O)c1cc(S(=O)(=O)N2CCCCC2)ccc1N1CCCC1	none (no result: T cruzi inh, Calb FLC, SKKanGAS inh)
CCN1CCN(c2ccc(S(=O)(=O)N3CCCCC3)cc2NC(=O)/C=C/c2ccc(OC)c(OC)c2)CC1	none
Cn1nc(C(=O)OCC(=O)c2ccc(Br)cc2)c2ccccc2c1=O	none (no result: CSC inhib, T cruzi inh, Calb FLC, SKKanGAS inh)
C#Cc1ccc([C@@H]2C=C(C(=O)N3CCN(Cc4ccccc4)CC3)O[C@H](OCCCCO)C2)cc1	Beta cell apopt 124, Mdm2-MdmX inh 57 | Mdm2 MdmX conf 77 | FLuc counter 37
Cc1ccc(OCc2cc(C(=O)N(CCO)Cc3cccs3)no2)cc1C	none
CC(C)(C)OC(=O)n1cc(/C=N/NC(=O)c2ccco2)c2ccccc21	none
CCN(CC)C(=O)[C@H]1CC(CC(=O)NCC23CC4CC(CC(C4)C2)C3)C(=O)N2CCc3c([nH]c4ccccc34)[C@]12C (stereo partly drawn)	Mdm2-MdmX inh 69 (no result: CSC inhib, Beta cell apopt, T cruzi inh, Calb FLC, SKKanGAS inh) | Mdm2 MdmX conf inactive
CC(C)CCn1c(=O)c2ccccc2n2c(CCC(=O)NC3CCN(Cc4ccccc4)CC3)nnc12	Mdm2-MdmX inh 76.6 (no result: CSC inhib) | Mdm2 MdmX conf 57.8 | FLuc counter 49.0

Compound activity deposited in PubChem by several laboratories.
